This is an account of results in ChEMBL document CHEMBL1124002, “Antiallergy agents. 1. Substituted 1,8-naphthyridin-2(1H)-ones as inhibitors of SRS-A release” (J Med Chem, 1988).

As a reminder, the inhibition is the drop in the measured response relative to a control, in per cent. Low values mean a weak effect, high ones a strong effect. In general, Inhibition refers to the drop in the measured response relative to a control, in per cent. High values mean a strong effect, low ones a weak effect. As usually defined, the ED50 is the dose at which the effect has come halfway, by size or by number of responders. Higher therefore signals weaker potency. By pIC50 is commonly meant the IC50 on a negative log10 scale, so that one unit is a factor of ten.

Structures are written as SMILES. pIC50: −log10 of the molar value. Calls of active or inactive are those of the source. The calls are words filed in the database; no cut-off is given here.

The subject of assay [1] is Cavia porcellus. Put plainly: Percent inhibition of bronchospasm when administered at a dose of 1 mg/kg in guinea pig. The settings on record: Bronchiole. The class given is functional. The gist of the method:
(§1)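 Ovalbumin-sensitized, anesthetized guinea pigs received iv propranolol 1 mg/kg, indomethacin 5 mg/kg and mepyramine 2 mg/kg, then a 0.5 min aerosol challenge with 0.5% ovalbumin 15 min later. The agent was given intravenously. The rise in inflation pressure was scored as % inhibition of bronchospasm.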

For assay [2], the system named is Cavia porcellus. The assay is described as follows: Percent inhibition of bronchospasm when administered at a dose of 5 mg/kg in guinea pig. The class given is functional. The settings on record: Bronchiole. The gist of the method:
as §1

Assay [3] concerns Cavia porcellus. Put plainly: Percent inhibition of bronchospasm when administered at a dose of 2.5 mg/kg in guinea pig. The settings on record: Bronchiole. The class given is functional. Summed up: as §1
Assay [4] is filed under the species Cavia porcellus. The assay is described as follows: Percent inhibition of SRS-A release in vitro at a dose of 10 uM in guinea pig. The class given is functional. Summed up: (§2)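 Male Hartley guinea pigs were sensitized with ovalbumin (5 mg ip + 5 mg sc on day 1, 5 mg ip on day 4). About 400 mg chopped lung was preincubated with compound for 12 min at 37 °C in Tyrode's with 10 mM cysteine, then challenged with 20 μg/mL ovalbumin (final) for 0.25 h. SRS-A in ethanol-extracted supernatant was bioassayed on mepyramine-treated ileum against a rat SRS-A standard. Results are % inhibition versus vehicle, from 3-4 lungs.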

Assay [5] deals with Cavia porcellus. The assay is described as follows: Percent inhibition of bronchospasm in vivo at a dose of 12.5 mg/kg in guinea pig. The class given is functional. The settings on record: Bronchiole. The gist of the method: (§3)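 Guinea pigs were sensitized with ovalbumin and used 3-4 weeks later. They were fasted and anesthetized with dialurethane ip. Compounds were given orally 2 h before challenge. Propranolol 1 mg/kg, indomethacin 5 mg/kg and mepyramine 2 mg/kg were given iv 15 min before a 0.5 min aerosol of 0.5% ovalbumin through the tracheal cannula. The rise in inflation pressure measured bronchoconstriction. Results are % inhibition, 4-5 animals per group.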

Assay [6] is filed under the species Cavia porcellus. Put plainly: Production of LTD4 in guinea pig lung. The format is functional. The gist of the method: (§4)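 Lung fragments pooled from four sensitized guinea pigs were challenged in 0.4 g aliquots with antigen, with 10 μM test agent or DMSO vehicle added 12 min before challenge. Tyrode's held 10 mM cysteine and 10 μM indomethacin. Ethanol extracts were pooled, solvent-partitioned and run on reverse-phase HPLC with UV 280 nm. LTD4 was quantified against an LTC4 standard curve (10-200 pmol) as pmol/g.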

The species entered for assay [7] is Cavia porcellus. The assay is described as follows: Compound was tested for th inhibition of SRS-A production in guinea pig lung. The class given is functional. The gist of the method: (§5)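 Antigen-challenged lung fragments from sensitized guinea pigs were treated with 10 μM test agent or DMSO vehicle 12 min before challenge. Tyrode's contained 10 mM cysteine and 10 μM indomethacin. SRS-A in ethanol extracts was bioassayed on guinea pig ileum and given as units/g, mean ± SEM of 4 lungs. A paired t test compared treatment with vehicle.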

In assay [8] the test system is Cavia porcellus. Put plainly: Effective oral dose required to inhibit bronchospasm in guinea pig; 1.3-7.6 mg/kg. The format is functional. The note with it: Bronchiole. Summed up:
as §3

Assay [9] is filed under the species Rattus norvegicus. Put plainly: Compound was tested in vitro in rat polymorphonuclear leucocyte for the inhibition of production of leukotriene products at 50 uM concentration; No inhibition. The format is functional.
For assay [10], the species on record is Cavia porcellus. The assay is described as follows: Inhibitory activity against SRS-A release in guinea pig; 0.7-2 uM. The class given is functional. The gist of the method: as §2
For assay [11], the species on record is Cavia porcellus. Put plainly: Compound was tested for th inhibition of LTD4 production in guinea pig lung. The format is functional. Summed up: as §4
For assay [12], the species on record is Cavia porcellus. The assay is described as follows: Production of SRS-A in guinea pig lung. The class given is functional. The gist of the method:
as §5

The species entered for assay [13] is Mus musculus. Put plainly: Compound was tested in vitro in cloned murine mast cell (MC-9) for the inhibition of production of leukotriene products at 50 uM concentration; No inhibition. The format is functional.
In assay [14] the test system is Cavia porcellus. The assay is described as follows: Effective oral dose required to inhibit bronchospasm in guinea pig. The format is functional. The settings on record: Bronchiole. Summed up:
as §3

The species named for assay [15] is Cavia porcellus. Put plainly: Inhibitory activity against sulfidopeptide leukotriene release in guinea pig. The format is functional.
The test system of assay [16] is Cavia porcellus. Put plainly: Percent inhibition of bronchospasm in vivo at a dose of 25 mg/kg in guinea pig. The settings on record: Bronchiole. The format is functional. The gist of the method: as §3
The species named for assay [17] is Cavia porcellus. The assay is described as follows: Inhibitory activity against SRS-A release in guinea pig; 0.05-14 uM. The class given is functional. The gist of the method: as §2
In assay [18] the test system is Cavia porcellus. Put plainly: Effective oral dose required to inhibit bronchospasm in guinea pig; 0.9-12.8 mg/kg. The format is functional. The settings on record: Bronchiole. The gist of the method: as §3
The species named for assay [19] is Cavia porcellus. The assay is described as follows: Inhibitory activity against SRS-A release in guinea pig; 0.01-19 uM. The class given is functional. The gist of the method: as §2
The test system of assay [20] is Cavia porcellus. Put plainly: Percent inhibition of bronchospasm in vivo at oral dose of 25 mg/kg in guinea pig.
In assay [21] the test system is Cavia porcellus. The assay is described as follows: Percent inhibition of bronchospasm administered intravenously at a dose of 5 mg/kg in guinea pig. The class given is functional. The note with it: Bronchiole, route intravenous. The gist of the method:
as §1

Assay [22] relates to Cavia porcellus. Put plainly: Percent inhibition of bronchospasm in vivo for a dose of 5 mg/kg in guinea pig. The format is functional. The settings on record: Bronchiole, read-out: Inhibition. Summed up: as §1
The species entered for assay [23] is Cavia porcellus. Put plainly: Percent inhibition of SRS-A release in vitro at a dose of 3 uM in guinea pig. The format is functional. Summed up: as §2
In assay [24] the test system is Cavia porcellus. Put plainly: Percent inhibition of bronchospasm, when administered orally at a dose of 160 mg/kg to guinea pig. The note with it: Bronchiole, route oral. The class given is functional. The gist of the method: (§6)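 Male Hartley guinea pigs were sensitized with ovalbumin (5 mg ip plus 5 mg sc on day 1, 5 mg ip on day 4) and used 3-4 weeks later, fasted overnight and given dialurethane ip. They were dosed orally 2 h before challenge and given iv propranolol 1 mg/kg, indomethacin 5 mg/kg and mepyramine 2 mg/kg. Fifteen minutes later, 0.5% ovalbumin aerosol was delivered for 0.5 min via tracheal cannula. Read-out was increased inflation pressure, as mean % inhibition from 4-5 animals.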

In assay [25] the test system is Cavia porcellus. Put plainly: Percent inhibition of bronchospasm, when administered orally at a dose of 53 mg/kg in guinea pig. The class given is functional. The settings on record: Bronchiole, route oral. The gist of the method: as §6
The subject of assay [26] is Cavia porcellus. The assay is described as follows: Percent inhibition of bronchospasm, when administered orally at a dose of 18 mg/kg in guinea pig. The note with it: Bronchiole, route oral. The class given is functional. The gist of the method: as §6

Take `CCCc1c(OCC(O)COc2ccc3c(=O)cc(C(=O)O)oc3c2CCC)ccc(C(C)=O)c1O` (centres undefined) [FPL-55712]: in assay [1], the inhibition in vivo at 1 mg/kg is 32%. The molecule also showed an inhibition in vivo at 5 mg/kg in assay [2] of 68%. Besides, the inhibition in vivo at 2.5 mg/kg in [3] came out at 57%.
For the molecule `CCCCc1c(O)c2cccnc2n(-c2ccc(O)c(C(=O)OCC)c2)c1=O`, testing at 10 µM in assay [4] gave an inhibition of 65%. For the same molecule, the inhibition in vivo at 12.5 mg/kg in assay [5] is 0%.
Regarding `C=CCc1c(OC(C)=O)c2cccnc2n(-c2ccccc2)c1=O`, the LTD4 production at 10 µM in assay [6] is 25 pmol/g. Further, the Inhibition in [7] was 69%; in [11] it was 70%. Besides, the inhibition at 10 µM in assay [4] stood at 73%. In [8], this molecule had an ED50 of 2.9 mg/kg. Besides, the outcome in assay [9] and in assay [13] was inactive. For the same molecule, the pIC50 in assay [10] was 5.96. Besides, the SRS-A release at 10 µM in assay [12] worked out at 9.3 units/g. Also, the inhibition in vivo at 12.5 mg/kg in assay [5] was found to be 84%.
In [14], `C=CCc1c(OC(C)=O)c2cccnc2n(-c2cccc(Cl)c2)c1=O` came in with an ED50 of 0.4 mg/kg. The molecule also had a pIC50 in assay [15] of roughly 6.00. Further, in [4], the inhibition at 10 µM amounted to 60%.
Molecule `O=c1c(-c2ccccn2)c(O)c2cccnc2n1-c1ccccc1` returned an inhibition at 10 µM in assay [4] of 84%. The molecule also yielded an inhibition in vivo at 12.5 mg/kg in [5] of 42%.
For the molecule `C=CCc1c(O)c2cccnc2n(-c2ccccc2OC)c1=O`, in assay [16], the inhibition in vivo at 25 mg/kg is 90%. Further, the pIC50 in [17] is 6.01. In assay [18], this molecule yielded an ED50 of 3.7 mg/kg. This molecule yielded an inhibition at 10 µM in assay [4] of 69%.
In the case of `CCCCc1c([O-])c2cccnc2n(-c2ccccc2)c1=O.[Na+]`, the pIC50 in [19] is 6.62. Besides, in [14], the ED50 was found to be 14 mg/kg. This molecule gave an inhibition at 10 µM in assay [4] of 56%. This molecule also registered an inhibition in vivo at 12.5 mg/kg in assay [5] of 68%.
Molecule `C#CCOc1c(CC#C)c(=O)n(-c2ccccc2)c2ncccc12` showed an inhibition at 10 µM in assay [4] of 62%. For the same molecule, the inhibition in vivo at 12.5 mg/kg in assay [5] is 0%.
In the case of `C=CCc1c(O)c2cccnc2n(-c2ccccc2)c1=O`, the inhibition at 10 µM in assay [4] came out at 81%. This molecule also had an Inhibition in assay [20] of 85%.
The molecule `CCCCc1c(OC(C)=O)c2cccnc2n(-c2ccc(F)cc2)c1=O` registered an inhibition at 10 µM in assay [4] of 77%. For the same molecule, the inhibition in vivo at 12.5 mg/kg in [5] is 34%.
Consider `CCCCc1c(OCCN(C)C)c2cccnc2n(-c2ccccc2)c1=O`, for which the inhibition in vivo at 25 mg/kg in assay [16] amounted to 84%. Also, 10 µM produced 0% inhibition in assay [4]. Further, the inhibition in vivo at 12.5 mg/kg in [5] was found to be 13%.
`CCCCc1c(O)c2cccnc2n(-c2ccc(F)cc2)c1=O` yielded an inhibition at 10 µM in assay [4] of 95%. This molecule also came in with an inhibition in vivo at 12.5 mg/kg in [5] of 0%.
For `CCCc1c2c(c(O)c3c(=O)cc(C(=O)O)oc13)CCCC2` [PROXICROMIL], the inhibition in vivo at 5 mg/kg in assay [21] and in assay [22] was 0% throughout.
As to `C=CCc1c(OC(C)=O)c2cccnc2n(-c2ccc(OCc3ccccc3)cc2)c1=O`, the inhibition at 3 µM in [23] amounted to 23%.
Regarding `Cn1c(=O)c2[nH]cnc2n(C)c1=O` [AMINOPHYLLINE], in assay [24], the inhibition in vivo at 160 mg/kg is 81%. This molecule also showed an inhibition in vivo at 53 mg/kg in [25] of 55%. The inhibition in vivo at 18 mg/kg in [26] stood at 21%.
On to `CCc1c(O)c2cccnc2n(-c2ccccc2)c1=O`, for which at 10 µM the inhibition in assay [4] was 74%. This molecule also displayed an inhibition in vivo at 12.5 mg/kg in [5] of 44%.
On the same counts, the results for `O=c1c(CCc2ccccn2)c(O)c2cccnc2n1-c1ccccc1` are 58% and 5%.
